Measured values as given in ChEMBL document CHEMBL1126298, “New triazine derivatives as potent modulators of multidrug resistance” (1992).

Experiments:
DC3F/AD [1] = assay: Increase in adriamycin uptake in modulator-treated cells relative to untreated cells at a concentration of 10 uM; type: functional, Cricetulus griseus
Outline: (§1)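 DC-3F/AD or KB-A1 cells (5 × 10⁶/mL) were incubated at 37 °C for 5 h with 50 μM adriamycin plus modulator (2.5–10 μM range). ADR fluorescence of 10 000 cells was read by flow cytometry at 4 °C with 488 nm argon-laser excitation. The value is the increase in mean fluorescence of treated cells over untreated cells.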

DC3F/AD [2] = assay: Increase in adriamycin uptake in modulator-treated cells relative to untreated cells at a concentration of 5 uM; type: functional, Cricetulus griseus; outline: as §1
DC3F/AD [3] = assay: Percent of cell viability remaining after incubating the cells with the modulator alone a concentration of 5 uM; type: functional, Cricetulus griseus
Outline: (§2)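 Cells were grown with modulator alone for 4 days under the same conditions as the chemosensitivity assay, and read by MTT. Viability = (absorbance with modulator/absorbance of control cells) × 100. "tox" marks viability below 25%.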

KB [4] = assay: Percent of cell viability remaining after incubating the cells with the modulator alone; type: functional, Homo sapiens; set-up: concentration or dose not given beside the values; outline: as §2
KB [5] = assay: Increase in adriamycin uptake in modulator-treated cells relative to untreated KB-A1 cells at a concentration of 5 uM; type: functional, Homo sapiens; outline: as §1
KB [6] = assay: In vitro activity in KB-A1 cell line activity expressed as fold reversion (Ratio of IC50(adriamycin alone) / IC50(adriamycin + modulator) at a concentration of 5 uM; type: functional, Homo sapiens
Outline: (§3)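 Human epidermoid KB-A1 cells (Pgp-overexpressing) were grown in RPMI 1640 with 10% FCS and 10 mM HEPES (pH 7.4). They were exposed for 4 days to adriamycin (nine graded concentrations, in triplicate) with or without 5 μM modulator. IC50 was read by the MTT assay. Fold reversion = IC50(ADR alone)/IC50(ADR + modulator).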

P388 [7] = assay: Antitumor activity of vincristine against P388 leukemia cell line in mice at a dose of 100 mg/kg.; type: functional, Mus musculus
P388 [8] = assay: Antitumor activity of vincristine against P388 leukemia cell line in mice at a dose of 50 mg/kg.; type: functional, Mus musculus
DC3F/AD [9] = assay: Percent of cell viability remaining after incubating with a 10 uM concentration; type: functional, Cricetulus griseus; outline: as §2
DC3F/AD [10] = assay: In vitro activity in DC-3F/AD cell line Ratio of IC50(actinomycin D alone) / IC50(actinomycin D + modulator) at a concentration of 10 uM
Cricetinae gen. sp. = assay: Compound was evaluated for in vitro activity in DC-3F/AD cell line(Ratio of IC50(actinomycin D alone) / IC50(actinomycin D + modulator) at a concentration of 5 uM
KB [11] = assay: Compound was evaluated for the in vitro activity in KB-A1 cell line. Activity expressed as fold reversion (Ratio of IC50(adriamycin alone) / IC50(adriamycin + modulator) at a concentration of 5 uM; type: functional, Homo sapiens; outline: as §3
P388 [12] = assay: Antitumor activity of vincristine against P388 leukemia cell line in mice at a dose of 100 mg/kg; type: functional, Mus musculus
P388 [13] = assay: Antitumor activity of vincristine against P388 leukemia cell line in mice at a dose of 50 mg/kg; type: functional, Mus musculus
DC3F/AD [14] = assay: In vitro activity in DC-3F/AD cell line(Ratio of IC50(actinomycin D alone) / IC50(actinomycin D + modulator) at a concentration of 5 uM
P388/VCR [15] = assay: Antitumor activity of vincristine against P388/VCR leukemia in mice at a dose of 100 mg/kg; type: functional, Mus musculus
P388/VCR [16] = assay: Antitumor activity of vincristine against P388/VCR leukemia in mice at a dose of 50 mg/kg; type: functional, Mus musculus
DC3F/AD [17] = assay: Compound was evaluated for in vitro activity in DC-3F/AD cell line (Ratio of IC50(actinomycin D alone) / IC50(actinomycin D + modulator) at a concentration of 5 uM

Row | SMILES | Increase (DC3F/AD [1]) | Increase (DC3F/AD [2]) | Viability (DC3F/AD [3]) | Viability (KB [4]) | Increase (KB [5]) | Fold reversion (KB [6]) | T/C (P388 [7]) | T/C (P388 [8]) | Viability (DC3F/AD [9]) | Fold reversion (DC3F/AD [10]) | Fold reversion (Cricetinae gen. sp.) | Fold reversion (KB [11]) | T/C (P388 [12]) | T/C (P388 [13]) | Fold reversion (DC3F/AD [14]) | T/C (P388/VCR [15]) | T/C (P388/VCR [16]) | Fold reversion (DC3F/AD [17])
1 | C=CCNc1nc(NCC)nc(N2CCC(NCC3c4ccccc4COc4ccccc43)CC2)n1 (stereo not given) | 21.8 | 18 | 76% | 101% | 38.8 | 229 | 180% | 196% | 86% | 2630 | 1327 |  |  |  |  |  |  | 
2 | C=CCNc1nc(NCC=C)nc(N2CCC(NCC3c4ccccc4COc4ccccc43)CC2)n1 (stereo not given) | 25.3 | 25.5 | 82% | 106% | 53.7 |  |  |  | 78% | 5344 |  | 274 | 191% | 196% | 1932 |  |  | 
3 | C=CCNc1nc(NCC=C)nc(N2CCC(NCC(c3ccc(F)cc3)c3ccc(F)cc3)CC2)n1 | 35.6 | 26.1 | 78% | 75% | 56.5 | 168 | 157% |  | 62% | 2564 |  |  |  | 168% |  | 185% | 176% | 918
